Laboratory results: ChEMBL document CHEMBL3632550, “Saponarin activates AMPK in a calcium-dependent manner and suppresses gluconeogenesis and increases glucose uptake via phosphorylation of CRTC2 and HDAC5” (Bioorg Med Chem Lett, 2015)
The source made the active and inactive calls. The calls are words filed in the database; no cut-off is given here.

Biological target: AMP-activated protein kinase, AMPK (Homo sapiens) (UniProt P54646+O43741+P54619+Q9UGJ0+Q9Y478+Q13131+Q9UGI9)
Experiment: Activation of AMPK in human HepG2 cells assessed as reduction of gluconeogenesis at 1 mM after 24 hrs by enzymatic colorimetric assay
Type: cell-based
Outline: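 HepG2 cells seeded in DMEM with 10% FBS, switched next day to FBS-free medium and treated 24 h. Medium then replaced by glucose-free, phenol red-free DMEM with 20 mM sodium lactate and 2 mM sodium pyruvate. After 6 h, glucose released into the medium was measured by enzymatic colorimetric assay and normalized to total cell protein. Mean ± SEM; one-way ANOVA with Tukey test.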

- Activity: Active
Compound: CN(C)C(=N)NC(=N)N
